We go through 18 compounds from ChEMBL document CHEMBL2010797, “Exploring aigialomycin d and its analogues as protein kinase inhibitors for cancer targets” (ACS Med Chem Lett, 2011).

The target in test [1] is Cyclin-dependent kinase 2/cyclin A (Homo sapiens) (UniProt P24941+P20248+P78396). The experiment in a line: Inhibition of CDK2/cyclin A using 5-FAM-GGGPATPKKAKKL-COOH as substrate at 10 uM after 1 hr by IMAP assay. In kind it is protein-complex assay. The method in brief:
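IMAP fluorescence-polarization enzyme assay on CDK2/cyclin A, testing competition at the ATP site. Compounds tested at 10 μM, with purvalanol A at 1 μM as reference. Percent inhibition is the average ± SD of three independent experiments, or the mean of two for some compounds.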

Test [2] addresses Cyclin-dependent kinase 2/cyclin A (Homo sapiens, UniProt P24941). Kind of test: Inhibition of CDK2/cyclin A using 5-FAM-GGGPATPKKAKKL-COOH as substrate after 1 hr by IMAP assay. The class given is protein-complex assay. In a few lines: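 IMAP fluorescence-polarization assay on CDK2/cyclin A. IC50 taken from dose–response curves, given as average ± SD of three independent experiments, or the mean of two for one compound.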

Test [3] concerns the target MAP kinase-interacting serine/threonine-protein kinase 2 (Homo sapiens, UniProt Q9HBH9). The experiment in a line: Inhibition of MNK2 using 5-FAM-TATKSGSTTKNRFVV-NH2 as substrate preincubated for 1 hr prior substrate addition measured after 2 hrs by IMAP assay.
Test [4] can be described thus: Inhibition of MEK.
Test [5] can be described thus: Inhibition of MAP.

Sequence of MAP kinase-interacting serine/threonine-protein kinase 2 (Q9HBH9 whole entry): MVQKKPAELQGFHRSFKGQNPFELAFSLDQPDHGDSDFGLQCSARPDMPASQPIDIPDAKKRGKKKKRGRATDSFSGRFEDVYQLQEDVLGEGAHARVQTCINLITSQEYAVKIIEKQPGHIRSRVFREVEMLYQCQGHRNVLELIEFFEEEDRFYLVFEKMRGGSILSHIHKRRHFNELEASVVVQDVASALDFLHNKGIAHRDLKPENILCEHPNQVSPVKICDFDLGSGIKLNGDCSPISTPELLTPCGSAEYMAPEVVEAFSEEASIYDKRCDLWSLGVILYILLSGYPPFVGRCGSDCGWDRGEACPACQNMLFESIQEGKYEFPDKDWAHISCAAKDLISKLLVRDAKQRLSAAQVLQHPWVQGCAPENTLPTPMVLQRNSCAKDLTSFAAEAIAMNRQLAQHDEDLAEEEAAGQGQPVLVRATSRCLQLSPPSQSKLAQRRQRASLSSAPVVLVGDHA

As usually defined, the inhibition is the share of the control response that was lost under treatment. Low readings indicate a weak effect, high ones a strong effect. By IC50 is commonly meant the concentration needed to halve the response being measured. In test [1], `COc1cc(O)c2c(c1)/C=C/CC[C@H](O)[C@H](O)/C=C/C[C@H](C)OC2=O` yielded an inhibition of 49%. Besides, the concentration for half-maximal inhibition (IC50) in test [2] was 19 µM; in test [3], more than 10 µM.
On to `C[C@H]1C/C=C/[C@@H](O)[C@@H](O)CCC(=NO)Cc2cc(O)cc(O)c2C(=O)O1` (mixture of isomers), for which, in test [1], the inhibition turned out to be 19%. The IC50 in test [3] is more than 10 µM.
For `COc1cc2c(c(OC)c1)C(=O)O[C@@H](C)C/C=C/[C@@H](O)[C@@H](O)CC/C=C/2` the same measures were 13% and more than 10 µM.
For `C[C@H]1C/C=C/[C@@H](O)[C@@H](O)CCC(O)Cc2cc(O)cc(O)c2C(=O)O1` (mixture of isomers) the same measures were 8% and more than 10 µM.
For `COc1cc(O)cc2c1C(=O)O[C@@H](C)CCC[C@@H](O)[C@@H](O)CC/C=C/2` the same measures were 10% and more than 10 µM.
For the compound `C[C@H]1CCC[C@@H](O)[C@@H](O)CC/C=C/c2cc(O)cc(O)c2C(=O)O1`, in test [1], the inhibition was 25%. The compound further yielded an IC50 in test [3] of 1.35 µM.
As to `C[C@H]1CCC[C@@H](O)[C@@H](O)CCCCc2cc(O)cc(O)c2C(=O)O1`, the inhibition in test [1] is 16%. In test [3], this compound returned a half-inhibitory concentration (IC50) of more than 10 µM.
`COc1cc(O)c2c(c1)CCC[C@H](O)[C@H](O)C(=O)/C=C\C[C@H](C)OC2=O` had an INH in test [4] of 4 nM.
In test [1], `C[C@H]1CCC[C@@H](O)[C@@H](O)CCC(=O)Cc2cc(O)cc(O)c2C(=O)O1` yielded an inhibition of 17%. The compound further registered an IC50 in test [3] of more than 10 µM.
Turning to `C[C@H]1C/C=C/[C@@H](O)[C@@H](O)CCC(=O)Cc2cc(O)cc(O)c2C(=O)O1`, in test [1], the inhibition was 21%. The compound further had an IC50 in test [3] of more than 10 µM.
For `C[C@H]1CCC[C@@H](O)[C@@H](O)CCC(O)Cc2cc(O)cc(O)c2C(=O)O1` (mixture of isomers) the same measures were 6% and more than 10 µM.
For `COc1cc(O)cc2c1C(=O)O[C@@H](C)C/C=C/[C@@H](O)[C@@H](O)CC/C=C/2` the same measures were 17% and more than 10 µM.
`C[C@@H]1C/C=C/[C@@H](O)[C@@H](O)CC/C=C/c2cc(O)cc(O)c2C(=O)O1` showed an inhibition in test [1] of 64%. In addition, the IC50 in test [2] is 19 µM; in test [3] it was more than 10 µM.
For `CC(C)[C@H](CO)Nc1nc(Nc2cccc(Cl)c2)c2ncn(C(C)C)c2n1`, the inhibition in test [1] stood at 94%.
In test [1], `C[C@H]1C/C=C/CCCC/C=C/c2cc(O)cc(O)c2C(=O)O1` displayed an inhibition of 17%. The compound also registered an IC50 in test [3] of 1.61 µM.
For `O=C1OCC/C=C/[C@@H](O)[C@@H](O)CC/C=C/c2cc(O)cc(O)c21` the same measures were 38% and more than 10 µM.
`COc1cc(O)c2c(c1)[C@H]1O[C@@H]1C[C@H](O)[C@H](O)C(=O)/C=C\C[C@H](C)OC2=O` yielded an INH in test [5] of 17 nM.
On to `C[C@H]1C/C=C/[C@H]2OC(C)(C)O[C@H]2CC/C=C/c2cc(O)cc(O)c2C(=O)O1`, for which the inhibition in test [1] came to 19%. This compound registered an IC50 in test [3] of 0.58 µM.
